# Bioassay records: PubChem, several laboratories
# Rows were chosen to be rich in hits. Some 4% of all compounds tested hit in one or more screens of this group.
# GPR7 antagonist = antagonists of human GPR7 (neuropeptides B/W receptor 1). actives 1.1% (n = 290,000). inhibition, % at 4.4 µM. P48145. GPR7-expressing cells, fluorescence antagonist assay. AID 1861; in the data active means inhibition above about 16%, passing the limit was not always enough;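 further: cells stimulated with the agonist NPW; 0% = agonist with vehicle and 100% = vehicle without agonist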
# TAAR1 antag = antagonists of human TAAR1 | AID 624466 | Q96RJ0 | CHO RD-HGA16 TAAR1, Fluo-8 calcium fluorescence, antagonist | inhibition, % at 3 µM | actives 1.5% (n = 360,000);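 active means inhibition above a per-plate cutoff, the mean inhibition of test compounds on that plate plus 3 SD, cut at about 49% in these data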;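 further: 0% = DMSO plus EC80 beta-PEA response and 100% = DMSO alone without agonist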
# Target sequence (Q96RJ0 whole entry, looked up): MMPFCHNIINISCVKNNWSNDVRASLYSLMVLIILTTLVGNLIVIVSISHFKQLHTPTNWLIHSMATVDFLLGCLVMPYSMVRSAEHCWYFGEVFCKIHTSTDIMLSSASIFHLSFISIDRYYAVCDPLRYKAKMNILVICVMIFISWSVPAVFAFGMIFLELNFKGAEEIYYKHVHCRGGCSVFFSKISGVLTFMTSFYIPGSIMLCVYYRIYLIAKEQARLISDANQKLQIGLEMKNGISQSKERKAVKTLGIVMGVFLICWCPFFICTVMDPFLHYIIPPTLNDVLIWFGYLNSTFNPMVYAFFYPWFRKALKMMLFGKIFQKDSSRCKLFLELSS
#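 test system = CHO RD-HGA16 cells bearing hTAAR1 | replication = singlicate | controls = DMSO-only wells and EC80 β-PEA-stimulated wells | reagent = EC80 β-phenethylamine stimulus | read-out basis = percent inhibition of PEA-evoked calcium signal, max/basal emission ratio | schedule = seeding 17-24 h prior, 75-min 37 °C, 30-min RT dye loading | signal = kinetic Fluo-8 calcium fluorescence measurement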
# DAGLB inhibitor = diacylglycerol lipase beta (human) inhibition. HEK293T DAGLB membrane lysate, EnzChek fluorogenic substrate. Q8NCG7. actives 0.059% (n = 340,000). inhibition, % at 5.17 µM. AID 504411; in the data active means inhibition above about 34%;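 further: 0% = enzyme with vehicle and 100% = wells lacking enzyme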
# TAAR1 agonist = agonists of human TAAR1. Q96RJ0. CHO RD-HGA16 TAAR1, Fluo-8 calcium fluorescence; vehicle wells 0%, saturating PEA agonist 100%. activation, % at 3 µM. actives 0.99% (n = 360,000). AID 624467;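 active means activation above the mean activation of all test compounds in the run plus 3 SD, cut at about 38% in these data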
#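 Signal – calcium-sensitive Fluo-8 signal, excitation 470-495, emission 515-575 nm · System – RD-HGA16 (CHO) cells co-expressing Gα16 and hTAAR1 · Incubation – 17-24 h seeding, 75 min 37 °C dye, 30 min RT · Compound dosing – 3 µM single concentration · Repeats – no replicates (n 1)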
# MPTP block = permeability transition pore inhibition | actives 1.4% (n = 360,000) | inhibition, % at 10 µM | isolated mouse mitochondria, Ca2+ swelling absorbance, 30 min | AID 602449;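 active means inhibition of 50% or more, scaled per plate between neutral and stimulator controls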;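 further: 0% = DMSO wells given calcium and 100% = 1 mM EGTA wells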
# GPR7 antag cf = confirmation of human GPR7 antagonists. shares compounds with GPR7 antagonist. GPR7-expressing cells, calcium fluorescence antagonist mode. inhibition, % at 4.4 µM. actives 52% (n = 2,400); in the data active means inhibition above about 24%;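 further: stimulated with the GPR7 agonist NPW; 0% = agonist plus vehicle and 100% = vehicle alone without agonist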
# MCHR1 antagonist = MCHR1 (human) antagonism in GPR7 counter-screen; MCHR1-expressing cells, fluorescence antagonist assay; shares compounds with GPR7 antagonist; actives 62% (n = 2,400); inhibition, % at 4.4 µM; AID 2148; in the data active means inhibition above about 22%;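 further: 0% = vehicle with agonist and 100% = vehicle without agonist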
# The depositor's hits bear a star; x = not tested or not shown.
SMILES,GPR7 antagonist,TAAR1 antag,DAGLB inhibitor,TAAR1 agonist,MPTP block,GPR7 antag cf,MCHR1 antagonist
Cc1nn(Cc2ccccc2)c(Cl)c1C(=O)OCC(=O)N1CCCC1,-16.5,-5.1,1.4,2.0,0.3,x,x
Cc1ccc(OCC(=O)N2CCN(Cc3ccc([N+](=O)[O-])cc3)CC2)cc1,21.4*,13.6,1.1,-1.5,2.3,28.0*,35.7*
CC(C(=O)c1c[nH]c2ccccc12)N1CCc2ccccc2C1 (stereo not drawn),22.0*,5.3,0.2,17.7,2.2,13.7,16.8
COc1ccc(-n2c(O)c(/C=C/C=Nc3ccccc3)c(=O)[nH]c2=O)cc1,5.3,33.1,-63.6,62.9*,1.9,x,x
COC(=O)C(O)(c1ccc(NC(=S)NC(=O)c2ccc(Cl)cc2Cl)cc1)C(F)(F)F (stereo not drawn),32.8*,54.3*,5.1,47.7*,6.3,56.2*,60.5*
C[C@]12C[C@H](O)[C@@H](O)C[C@@H]1CC[C@@H]1[C@@H]2CC[C@]2(C)C(=O)CC[C@@H]12,x,50.6*,x,10.8,-0.6,x,x
CCC(=O)c1cn(Cc2ccc(C#N)cc2)c2ccccc12,27.4*,7.0,-3.8,6.4,0.0,14.1,14.6
CCOc1ccc(-c2cc(C)[n+](CCc3ccc(OC)c(OC)c3)c(-c3ccc(OCC)cc3)c2)cc1,54.2*,1.6,2.6,1.5,-1.5,65.9*,61.4*
CCC12CCN(CC3(O)CC3)C(Cc3ccc(O)cc31)C2(C)C (stereo not drawn),x,12.8,x,0.7,x,x,x
CCOc1ccc(N=Cc2c(O)n(-c3ccc(C)c(C)c3)c(=O)[nH]c2=O)cc1,2.1,-23.9,x,-0.2,2.2,x,x
CCOC(=O)[C@]12Cc3cc(C)ccc3[C@H]1N(C1CCCCC1)C(=O)c1cc(OC)ccc12,x,-49.9,x,3.0,-1.8,x,x
Fc1ccc2c(c1)nnn2C1CCN(Cc2c(Cl)cccc2Cl)CC1,1.2,11.0,-9.6,4.5,0.1,x,x
O=C(Nc1ccc(C(=O)O)cc1)Oc1ccc(N(CCCl)CCCl)cc1,x,-17.2,x,3.5,-0.1,x,x
C[C@@H]1CN([C@@H](C)CO)C(=O)CCCn2nncc2CO[C@@H]1CN(C)C(=O)Oc1cccc2ccccc12,x,5.3,-4.2,1.1,-0.4,x,x
Cc1nn(C)c(C)c1P(=S)(c1c(C)nn(C)c1C)N(C)C,25.9*,13.6,2.4,11.4,-0.5,-11.1,-3.5
N#Cc1ccc2nc(-c3ccc(CN4CCC(n5c(=O)[nH]c6cc(Cl)ccc65)CC4)cc3)c(-c3ccccc3)nc2c1,x,25.1,x,1.5,x,x,x
COC1C(C)OC(OC2CC(C)(O)Cc3cc4c(c(O)c32)C(=O)c2c(O)cc3c(c2C4=O)OC2OC3(C)C(O)C(N(C)C)C2O)C(OC)C1(C)OC (stereo not drawn),x,39.3,-88.5,47.1*,1.2,x,x
O=[N+]([O-])c1ccc(C2C3C(c4ccccc4)=NC4(CCCC4)N32)cc1 (stereo not drawn),1.0,-10.5,-2.2,-1.9,-1.7,x,x
O=C1NC(=S)N(c2ccc(Br)cc2)C(=O)/C1=C/N1CCN(C(=O)c2ccco2)CC1,-5.3,10.8,6.5,32.2,0.9,x,x
COc1ccc(C)cc1NC1=NC(C)(C)CS1,-4.8,-15.7,0.1,4.3,-0.8,x,x
Cc1nc2cc(C(F)(F)F)ccc2n1C1CCN(Cc2nnnn2CCc2ccccc2)CC1,20.2*,24.7,-1.1,13.2,-18.3,x,x
CN1C(=O)/C(=C/c2cccn2-c2ccc3ccccc3c2)C(=O)NC1=S,5.9,31.9,29.4,5.1,4.4,x,x
O=c1[nH]c(=O)n(C2CCCCC2)c(O)c1/C=C/C=Nc1ccccc1,-8.3,43.4,-16.6,38.5*,1.7,x,x
COC(=O)C1=C(c2ccccc2OCc2ccccc2)C[C@@H]2CC[C@H]1N2C(=O)NCc1ccc([N+](=O)[O-])cc1,x,31.1,-12.6,3.0,0.8,x,x
CC(=NCCc1ccccc1)c1c(O)n(C)c(=O)n(C)c1=O,-4.4,-25.5,-0.8,43.0*,0.6,x,x
O=C(NCCN1CCC2(CC1)C(=O)NCN2c1ccccc1)c1ccc(F)cc1F,x,5.0,x,14.5,x,x,x
Cc1[nH]c2ccc(OC(F)(F)F)cc2c1CCNCc1cccc([N+](=O)[O-])c1,43.0*,49.4*,-4.0,44.3*,4.4,35.0*,74.9*
C[C@@H]1CN([C@H](C)CO)C(=O)CCCn2nncc2CO[C@@H]1CN(C)C(=O)Oc1ccc2ccccc2c1,x,-3.0,-2.2,-0.9,1.3,x,x
CNC(C)Cc1ccccc1Sc1ccc(O)cc1 (stereo not drawn),29.9*,9.2,2.0,15.7,0.5,30.1*,30.1*
Fc1ccc2c(c1)nnn2C1CCN(Cc2nnnn2C2CCCCC2)CC1,26.6*,4.7,0.9,7.8,-0.3,12.5,4.9
